Key:
[1] = biological target: T1, Glutamate receptor ionotropic, NMDA 2B (Rattus norvegicus, UniProt Q00960); experiment: Antagonist activity at NR2B NMDA receptor in Wistar rat neocortical cells assessed as inhibition of NMDA-evoked elevation of intracellular calcium concentration; format: functional, cell-based
Procedure, shortened: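 Rat primary neocortical cultures (trypsinised cortex, poly-D-lysine coated wells, glial proliferation stopped with […], serum-free N2 medium) used after 3-10 days in vitro. Compound added (<0.1% DMSO), 5 min baseline, then 40 µM NMDA and 5 min fluorescence recording.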

[2] = biological target: T1, Glutamate receptor ionotropic, NMDA 2B; experiment: Displacement of [3H]Ro 25,6981 from NR2B NMDA receptor in rat forebrain
Procedure, shortened: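 Rat forebrain membranes were washed and suspended in 5 mM TRIS-HCl, pH 7.4, at 1 mg protein/mL. They were incubated 2 h at room temperature with 4 nM [3H]Ro-25,6981 and at least seven compound concentrations. Nonspecific binding was defined with 10 µM Ro-25,6981. Bound and free ligand were separated by GF/B filtration, and filters were counted by liquid scintillation. Results were expressed as % inhibition of specific binding.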

Mus musculus [3] = experiment: Inhibition of formalin induced nociception in ip dosed NMRI mouse by measuring pain-related licking behavior in late phase; format: functional
Procedure, shortened: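 Mouse formalin test: 20 µL 1% formalin in 0.9% saline injected s.c. into the dorsal right hindpaw. Compound given i.p. Pain-related licking scored at the peak of the second (persistent, 10-60 min) phase. ED50 reported.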

Mus musculus [4] = experiment: Inhibition of formalin induced nociception in orally dosed NMRI mouse by measuring pain-related licking behavior in late phase; format: functional; details: po
Procedure, shortened: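 Mice fasted 14-16 h with free 20% glucose. Compound or vehicle (5% Tween 80) given orally 15 min before s.c. injection of 20 µL 1% formalin in 0.9% saline into the dorsal right hindpaw. Licking measured at the peak of the second phase (10-60 min). ED50 reported.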

T1 sequence (Q00960 whole entry): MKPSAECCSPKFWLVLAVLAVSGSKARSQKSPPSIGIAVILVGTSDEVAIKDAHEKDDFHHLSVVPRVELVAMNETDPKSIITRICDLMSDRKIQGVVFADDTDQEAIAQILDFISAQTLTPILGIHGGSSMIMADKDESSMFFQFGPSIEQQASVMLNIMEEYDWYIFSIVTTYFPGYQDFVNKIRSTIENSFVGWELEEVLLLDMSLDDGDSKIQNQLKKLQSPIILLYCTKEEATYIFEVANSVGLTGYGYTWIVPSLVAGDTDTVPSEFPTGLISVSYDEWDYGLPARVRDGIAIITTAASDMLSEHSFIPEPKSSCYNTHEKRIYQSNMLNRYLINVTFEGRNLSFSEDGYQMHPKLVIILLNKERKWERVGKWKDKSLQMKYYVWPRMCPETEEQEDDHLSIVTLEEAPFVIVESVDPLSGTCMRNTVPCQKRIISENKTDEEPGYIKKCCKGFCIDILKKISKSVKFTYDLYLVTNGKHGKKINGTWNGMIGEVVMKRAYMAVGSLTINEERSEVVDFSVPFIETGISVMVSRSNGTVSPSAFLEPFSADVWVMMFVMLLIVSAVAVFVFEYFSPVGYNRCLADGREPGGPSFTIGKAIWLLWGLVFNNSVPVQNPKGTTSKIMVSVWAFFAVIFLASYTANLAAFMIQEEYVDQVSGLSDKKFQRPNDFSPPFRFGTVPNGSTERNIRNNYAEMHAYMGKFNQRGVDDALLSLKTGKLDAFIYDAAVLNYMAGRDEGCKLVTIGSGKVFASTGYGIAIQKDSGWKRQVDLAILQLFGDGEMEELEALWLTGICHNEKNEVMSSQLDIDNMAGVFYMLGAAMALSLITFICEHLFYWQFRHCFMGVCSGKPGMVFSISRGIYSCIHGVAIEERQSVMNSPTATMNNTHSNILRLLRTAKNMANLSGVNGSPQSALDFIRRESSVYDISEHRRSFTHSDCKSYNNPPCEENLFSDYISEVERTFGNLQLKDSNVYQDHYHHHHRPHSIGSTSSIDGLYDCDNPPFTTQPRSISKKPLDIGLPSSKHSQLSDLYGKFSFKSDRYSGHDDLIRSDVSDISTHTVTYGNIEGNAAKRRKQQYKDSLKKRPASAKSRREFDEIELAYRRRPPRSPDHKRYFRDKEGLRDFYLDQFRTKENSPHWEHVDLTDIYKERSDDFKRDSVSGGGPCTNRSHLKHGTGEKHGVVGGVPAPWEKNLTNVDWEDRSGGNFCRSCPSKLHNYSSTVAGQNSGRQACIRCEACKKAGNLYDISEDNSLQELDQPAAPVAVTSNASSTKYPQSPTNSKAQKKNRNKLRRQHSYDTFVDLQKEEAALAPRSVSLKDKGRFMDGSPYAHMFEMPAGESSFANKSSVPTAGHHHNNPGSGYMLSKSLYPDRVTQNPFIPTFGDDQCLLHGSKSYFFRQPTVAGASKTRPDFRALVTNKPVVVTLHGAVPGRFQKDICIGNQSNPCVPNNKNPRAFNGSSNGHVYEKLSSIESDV

IC50 [1] [µM]	IC50 [2] [µM]	Structure (SMILES)	ED50 (Mus musculus [3]) [mg/kg]	ED50 (Mus musculus [4]) [mg/kg]
0.031	0.106	O=C(c1cc2cc(O)cc(O)c2[nH]1)N1CCC(Cc2ccccc2)CC1	–	–
0.0085	0.01	N=C(c1cc2ccc(O)cc2[nH]1)N1CCC(Cc2ccccc2)CC1	–	–
–	0.215	CS(=O)(=O)Nc1cccc2[nH]c(C(=O)N3CCC(Cc4ccccc4)CC3)cc12	–	–
1.16	–	Oc1ccc2cc(CN3CCC(Cc4ccccc4)CC3)[nH]c2c1	–	–
–	> 10	O=C(c1cc2ccc(O)cc2o1)N1CCC(Cc2ccccc2)CC1	–	–
1.9	> 10	O=C(c1cc2cc(O)ccc2o1)N1CCC(Cc2ccccc2)CC1	–	–
0.0025	0.003	COc1cccc(CC2CCN(C(=O)c3nc4cc(O)ccc4[nH]3)CC2)c1	–	–
0.159	–	C[C@@H](CN1CCC(Cc2ccccc2)CC1)[C@@H](O)c1ccc(O)cc1	5.1	–
0.875	0.359	O=C(c1cc2ccc(O)cc2[nH]1)N1CCC(CCc2ccccc2)CC1	–	–
5.77	–	Cn1c(C(=O)N2CCC(Cc3ccccc3)CC2)cc2ccc(O)cc21	–	–
0.047	0.191	O=C(c1cc2c(NCc3ccccc3)cccc2[nH]1)N1CCC(Cc2ccccc2)CC1	–	–
0.09	0.012	O=C(c1cc2ccc(O)cc2[nH]1)N1CCC(Cc2ccc(F)cc2)CC1	–	–
–	0.023	O=C(c1cc2cc3[nH]c(=O)oc3cc2[nH]1)N1CCC(Cc2ccccc2)CC1	–	–
0.04	0.143	Nc1ccc2[nH]c(C(=O)N3CCC(Cc4ccccc4)CC3)nc2c1	–	–
5.61	> 10	O=C(c1cc2cc(O)ccc2s1)N1CCC(Cc2ccccc2)CC1	–	–
0.08	0.017	COc1ccc(CC2CCN(C(=O)c3cc4ccc(O)cc4[nH]3)CC2)cc1	–	–
0.05	0.006	O=C(c1cc2c(ccc3[nH]cnc32)[nH]1)N1CCC(Cc2ccccc2)CC1	–	–
0.596	–	Nc1ccc2[nH]c(C(=O)N3CCC(Cc4ccccc4)CC3)cc2c1	–	–
0.0086	–	CS(=O)(=O)Nc1ccc2nc(CN3CCC(Cc4ccccc4)CC3)[nH]c2c1	–	–

Continued, compound first:

Structure (SMILES)	IC50 [1] [µM]	IC50 [2] [µM]	ED50 (Mus musculus [3]) [mg/kg]	ED50 (Mus musculus [4]) [mg/kg]
O=C(c1cc2cccc(O)c2[nH]1)N1CCC(Cc2ccccc2)CC1	0.165	0.38	–	–
O=C(c1cc2c(O)cccc2[nH]1)N1CCC(Cc2ccccc2)CC1	0.016	0.018	–	–
O=C(c1cc2cc(O)ccc2[nH]1)N1CCC(Cc2ccccc2)CC1	0.025	0.031	–	–
O=C(c1cc2c(O)cc(O)cc2[nH]1)N1CCC(Cc2ccccc2)CC1	0.0065	0.006	–	–
COc1ccc(CC2CCCCN2C(=O)c2cc3ccc(O)cc3[nH]2)cc1 (configuration not stated)	> 8	–	–	–
O=C(c1nc2cc3[nH]c(=O)oc3cc2[nH]1)N1CCC(Cc2ccccc2)CC1	0.193	–	–	–
Cc1ccc(OC2CCN(C(=O)c3nc4cc(O)ccc4[nH]3)CC2)cc1	0.0011	0.003	–	–
O=C(c1cc2c(ccc3[nH]ncc32)[nH]1)N1CCC(Cc2ccccc2)CC1	0.02	0.005	–	–
O=C(c1nc2cc(O)ccc2[nH]1)N1CCC(Oc2ccc(F)cc2)CC1	0.0029	0.006	–	–
O=S(=O)(c1cc2ccc(O)cc2[nH]1)N1CCC(Cc2ccccc2)CC1	> 8	–	–	–
Nc1ccc2cc(C(=O)N3CCC(Cc4ccccc4)CC3)[nH]c2c1	0.627	–	–	–
O=C(c1ccccc1)C1CCN(C(=O)c2cc3ccc(O)cc3[nH]2)CC1	0.744	–	–	–
O=C(c1cc2ccc(O)cc2[nH]1)N1CCC(C(O)c2ccccc2)CC1 (configuration not stated)	0.111	0.06	–	–
CS(=O)(=O)Nc1ccc2cc(C(=O)N3CCC(Cc4ccccc4)CC3)[nH]c2c1	0.03	0.009	–	–
CS(=O)(=O)Nc1ccc2[nH]c(C(=O)N3CCC(Cc4ccccc4)CC3)cc2c1	0.631	1.54	–	–
COc1ccccc1CC1CCN(C(=O)c2cc3ccc(O)cc3[nH]2)CC1	0.249	–	–	–

Structure (SMILES)	IC50 [1] [µM]	IC50 [2] [µM]	ED50 (Mus musculus [3]) [mg/kg]	ED50 (Mus musculus [4]) [mg/kg]
Cc1cccc(CC2CCN(C(=O)c3nc4cc(O)ccc4[nH]3)CC2)c1	0.0024	0.005	–	–
O=C(c1cc2ccc(O)cc2[nH]1)N1CCC(Cc2cccc(F)c2)CC1	0.038	0.031	–	–
O=C(c1cc2ccc(O)cc2[nH]1)N1CCC(Cc2ccccc2)CC1	–	–	–	1.7
O=C(c1cc2ccc(O)cc2[nH]1)N1CCC(c2ccccc2)CC1	> 8	–	–	–
Nc1cccc2[nH]c(C(=O)N3CCC(Cc4ccccc4)CC3)cc12	0.0043	0.012	–	–
Cc1ccc(CC2CCN(C(=O)c3cc4ccc(O)cc4[nH]3)CC2)cc1	0.208	0.028	–	–
O=C(c1nc2cc(O)ccc2[nH]1)N1CCC(Oc2ccc(Cl)cc2)CC1	0.0017	0.014	–	–
O=C(c1nc2c(O)ccc(O)c2[nH]1)N1CCC(Cc2ccccc2)CC1	0.003	0.01	–	–
O=C(c1cc2c(ccc3cn[nH]c32)[nH]1)N1CCC(Cc2ccccc2)CC1	0.058	0.064	–	–
O=C(c1nc2ccc(O)cc2s1)N1CCC(Cc2ccccc2)CC1	2.6	–	–	–
O=C(c1cc2ccc(O)cc2[nH]1)N1CCC(OCc2ccccc2)CC1	0.016	0.047	–	–
CS(=O)(=O)Nc1ccc2[nH]c(C(=O)N3CCC(Cc4ccccc4)CC3)nc2c1	0.0013	0.003	–	–
O=C(c1cc2ccc(O)cc2[nH]1)N1CCC(Oc2ccccc2)CC1	0.107	0.089	–	–
O=c1[nH]c2ccc([S+]([O-])CCN3CCC(Cc4ccc(F)cc4)CC3)cc2o1 (configuration not stated) [BESONPRODIL]	–	–	–	2.4
C[C@@H]([C@@H](O)c1ccc(O)cc1)N1CCC(O)(c2ccccc2)CC1 [TRAXOPRODIL]	–	–	–	> 20

Reference: ChEMBL document CHEMBL1142862, “Selective NR1/2B N-methyl-D-aspartate receptor antagonists among indole-2-carboxamides and benzimidazole-2-carboxamides” (J Med Chem, 2007)
